Key:
[1] = substrate: CC1=C(CCC(=O)NCCCCNCCCNC(=O)CCC2=C(C)C(=O)c3cccc(O)c3C2=O)C(=O)c2c(O)cccc2C1=O; experiment: (§1) The Michaelis-Menten constant for NADPH oxidation by TcTR (Trypanosoma cruzi trypanothione reductase)
Summary of the method: (§2)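 Recombinant TcTR (0.6 U) in 20 mM Hepes, 1 mM EDTA, 0.15 M KCl, pH 7.25 at 22 °C, with 200 µM NADPH and naphthoquinone at five concentrations (0–100 µM) in 1% DMSO. NADPH oxidation at 340 nm; intrinsic oxidase rate not subtracted. Km and Vmax from nonlinear Michaelis–Menten fit; kcat and kcat/Km calculated.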

[2] = substrate: CC1=C(CCC(=O)NCCCCNCCCNC(=O)CCC2=C(C)C(=O)c3ccccc3C2=O)C(=O)c2ccccc2C1=O; experiment: as §1; summary of the method: as §2
[3] = substrate: CC1=C(CCC(=O)NCCCN2CCN(CCCNC(=O)CCC3=C(C)C(=O)c4cccc(O)c4C3=O)CC2)C(=O)c2c(O)cccc2C1=O; experiment: as §1; summary of the method: as §2
[4] = substrate: CC1=C(CCC(=O)NCCCN2CCN(CCCNC(=O)CCC3=C(C)C(=O)c4ccccc4C3=O)CC2)C(=O)c2ccccc2C1=O; experiment: as §1; summary of the method: as §2
[5] = substrate: CC1=C(CCC(=O)NCCCNCCCNC(=O)CCC2=C(C)C(=O)c3cccc(O)c3C2=O)C(=O)c2c(O)cccc2C1=O; experiment: as §1; summary of the method: as §2
[6] = substrate: CC1=C(CCC(=O)NCCCNCCCNC(=O)CCC2=C(C)C(=O)c3ccccc3C2=O)C(=O)c2ccccc2C1=O; experiment: as §1; summary of the method: as §2
[7] = substrate: CC1=C(CCCC(=O)NCCCCNCCCNC(=O)CCCC2=C(C)C(=O)c3cccc(O)c3C2=O)C(=O)c2c(O)cccc2C1=O; experiment: as §1; summary of the method: as §2
[8] = substrate: CC1=C(CCCC(=O)NCCCCNCCCNC(=O)CCCC2=C(C)C(=O)c3ccccc3C2=O)C(=O)c2ccccc2C1=O; experiment: as §1; summary of the method: as §2
[9] = substrate: CC1=C(CCCC(=O)NCCCN2CCN(CCCNC(=O)CCCC3=C(C)C(=O)c4cccc(O)c4C3=O)CC2)C(=O)c2c(O)cccc2C1=O; experiment: as §1; summary of the method: as §2
[10] = substrate: CC1=C(CCCC(=O)NCCCN2CCN(CCCNC(=O)CCCC3=C(C)C(=O)c4ccccc4C3=O)CC2)C(=O)c2ccccc2C1=O; experiment: as §1; summary of the method: as §2
[11] = substrate: CC1=C(CCCC(=O)NCCCNCCCNC(=O)CCCC2=C(C)C(=O)c3cccc(O)c3C2=O)C(=O)c2c(O)cccc2C1=O; experiment: as §1; summary of the method: as §2
[12] = substrate: CC1=C(CCCC(=O)NCCCNCCCNC(=O)CCCC2=C(C)C(=O)c3ccccc3C2=O)C(=O)c2ccccc2C1=O; experiment: as §1; summary of the method: as §2
[13] = substrate: CC1=C(CCCCC(=O)NCCCCNCCCNC(=O)CCCCC2=C(C)C(=O)c3cccc(O)c3C2=O)C(=O)c2c(O)cccc2C1=O; experiment: as §1; summary of the method: as §2
[14] = substrate: CC1=C(CCCCC(=O)NCCCCNCCCNC(=O)CCCCC2=C(C)C(=O)c3ccccc3C2=O)C(=O)c2ccccc2C1=O; experiment: as §1; summary of the method: as §2
[15] = substrate: CC1=C(CCCCC(=O)NCCCN2CCN(CCCNC(=O)CCCCC3=C(C)C(=O)c4cccc(O)c4C3=O)CC2)C(=O)c2c(O)cccc2C1=O; experiment: as §1; summary of the method: as §2
[16] = substrate: CC1=C(CCCCC(=O)NCCCN2CCN(CCCNC(=O)CCCCC3=C(C)C(=O)c4ccccc4C3=O)CC2)C(=O)c2ccccc2C1=O; experiment: as §1; summary of the method: as §2
[17] = substrate: CC1=C(CCCCC(=O)NCCCNCCCNC(=O)CCCCC2=C(C)C(=O)c3cccc(O)c3C2=O)C(=O)c2c(O)cccc2C1=O; experiment: as §1; summary of the method: as §2
[18] = substrate: CC1=C(CCCCC(=O)NCCCNCCCNC(=O)CCCCC2=C(C)C(=O)c3ccccc3C2=O)C(=O)c2ccccc2C1=O; experiment: as §1; summary of the method: as §2
[19] = substrate: CC1=C(CCCCCC(=O)NCCCCNCCCNC(=O)CCCCCC2=C(C)C(=O)c3cccc(O)c3C2=O)C(=O)c2c(O)cccc2C1=O; experiment: as §1; summary of the method: as §2
[20] = substrate: CC1=C(CCCCCC(=O)NCCCCNCCCNC(=O)CCCCCC2=C(C)C(=O)c3ccccc3C2=O)C(=O)c2ccccc2C1=O; experiment: as §1; summary of the method: as §2
[21] = substrate: CC1=C(CCCCCC(=O)NCCCN2CCN(CCCNC(=O)CCCCCC3=C(C)C(=O)c4cccc(O)c4C3=O)CC2)C(=O)c2c(O)cccc2C1=O; experiment: as §1; summary of the method: as §2
[22] = substrate: CC1=C(CCCCCC(=O)NCCCN2CCN(CCCNC(=O)CCCCCC3=C(C)C(=O)c4ccccc4C3=O)CC2)C(=O)c2ccccc2C1=O; experiment: as §1; summary of the method: as §2
[23] = substrate: CC1=C(CCCCCC(=O)NCCCNCCCNC(=O)CCCCCC2=C(C)C(=O)c3cccc(O)c3C2=O)C(=O)c2c(O)cccc2C1=O; experiment: as §1; summary of the method: as §2
[24] = substrate: CC1=C(CCCCCC(=O)NCCCNCCCNC(=O)CCCCCC2=C(C)C(=O)c3ccccc3C2=O)C(=O)c2ccccc2C1=O; experiment: as §1; summary of the method: as §2
[25] = substrate: CC1=CC(=O)c2c(O)cccc2C1=O; experiment: as §1; summary of the method: as §2
[26] = substrate: CC1=CC(=O)c2ccccc2C1=O; experiment: as §1; summary of the method: as §2
[27] = substrate: CC1=C(CCCCC(=O)NCCCN2CCN(CCCNC(=O)CCCCC3=C(C)C(=O)c4cccc(O)c4C3=O)CC2)C(=O)c2c(O)cccc2C1=O; experiment: (§3) Vmax is the maximum velocity of the TcTR (Trypanosoma cruzi trypanothione reductase) catalyzed NADH oxidation.
[28] = substrate: CC1=C(CCCCCC(=O)NCCCNCCCNC(=O)CCCCCC2=C(C)C(=O)c3ccccc3C2=O)C(=O)c2ccccc2C1=O; experiment: as §3
[29] = substrate: CC1=C(CCC(=O)NCCCN2CCN(CCCNC(=O)CCC3=C(C)C(=O)c4cccc(O)c4C3=O)CC2)C(=O)c2c(O)cccc2C1=O; experiment: Vmax is the maximum velocity of the TcTR (Trypanosoma cruzi trypanothione reductase) catalyzed NADPH oxidation.
[30] = substrate: CC1=C(CCCC(=O)NCCCCNCCCNC(=O)CCCC2=C(C)C(=O)c3ccccc3C2=O)C(=O)c2ccccc2C1=O; experiment: as above
[31] = substrate: CC1=C(CCCC(=O)NCCCN2CCN(CCCNC(=O)CCCC3=C(C)C(=O)c4ccccc4C3=O)CC2)C(=O)c2ccccc2C1=O; experiment: as above
[32] = substrate: CC1=C(CCCCC(=O)NCCCNCCCNC(=O)CCCCC2=C(C)C(=O)c3cccc(O)c3C2=O)C(=O)c2c(O)cccc2C1=O; experiment: as above

B1: Trypanothione reductase (Trypanosoma cruzi), P28593 (protein)
chain: MMSKIFDLVVIGAGSGGLEAAWNAATLYKKRVAVIDVQMVHGPPFFSALGGTCVNVGCVPKKLMVTGAQYMEHLRESAGFGWEFDRTTLRAEWKKLIAVKDEAVLNINKSYEEMFRDTEGLEFFLGWGSLESKNVVNVRESADPASAVKERLETENILLASGSWPHMPNIPGIEHCISSNEAFYLPEPPRRVLTVGGGFISVEFAGIFNAYKPKDGQVTLCYRGEMILRGFDHTLREELTKQLTANGIQILTKENPAKVELNADGSKSVTFESGKKMDFDLVMMAIGRSPRTKDLQLQNAGVMIKNGGVQVDEYSRTNVSNIYAIGDVTNRVMLTPVAINEAAALVDTVFGTNPRKTDHTRVASAVFSIPPIGTCGLIEEVASKRYEVVAVYLSSFTPLMHNISGSKYKTFVAKIITNHSDGTVLGVHLLGDNAPEIIQGVGICLKLNAKISDFYNTIGVHPTSAEELCSMRTPSYYYVKGEKMEKPSEASL
[1]
  Km: 48 µM
[2]
  Km: 30 µM
[3]
  Km: 78 µM
[4]
  Km: 14 µM
[5]
  Km: 230 µM
[6]
  Km: 47 µM
[7]
  Km: 93 µM
[8]
  Km: 74 µM
[9]
  Km: 52 µM
[10]
  Km: 12 µM
[11]
  Km: 55 µM
[12]
  Km: 23 µM
[13]
  Km: 20 µM
[14]
  Km: 16 µM
[15]
  Km: 17 µM
[16]
  Km: 16 µM
[17]
  Km: 28 µM
[18]
  Km: 37 µM
[19]
  Km: 37 µM
[20]
  Km: 21 µM
[21]
  Km: 8 µM
[22]
  Km: 12 µM
[23]
  Km: 28 µM
[24]
  Km: 3 µM
[25]
  Km: 15 µM
[26]
  Km: 21 µM
[27]
  Vmax: 5.13 µM/min/mg
[28]
  Vmax: 0.09 µM/min/mg
[29]
  Vmax: 4.74 µM/min/mg
[30]
  Vmax: 2.04 µM/min/mg
[31]
  Vmax: 0.6 µM/min/mg
[32]
  Vmax: 3.83 µM/min/mg

From ChEMBL document CHEMBL1134791, “2- and 3-substituted 1,4-naphthoquinone derivatives as subversive substrates of trypanothione reductase and lipoamide dehydrogenase from Trypanosoma cruzi: synthesis and correlation between redox cycling activities and in vitro cytotoxicity” (J Med Chem, 2001)
